High-throughput results: PubChem BioAssay, Johns Hopkins Ion Channel Center
Rows were chosen to be rich in hits. Some 3.5% of all compounds tested hit in one or more screens of this group.
MrgX1 antag: antagonists of human MrgX1 receptor, primary screen, HEK293 cells, Fluo-4 calcium flux; Mas-related G-protein coupled receptor member X1 (Homo sapiens), Q96LB2; BAM8-22 antagonism; active compounds read low; B-score at 10 µM; 310,000 compounds, 1.3% hits; AID 588676, 2011;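 active = calcium-response B-score plate-corrected more than 3 library SD below zero, starting fluorescence within 5 deviations, no agonist response on first addition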;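 note: peak minus trough fluorescence over baseline after final BAM8-22 challenge near maximal dose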
Target sequence (Q96LB2 whole entry, looked up): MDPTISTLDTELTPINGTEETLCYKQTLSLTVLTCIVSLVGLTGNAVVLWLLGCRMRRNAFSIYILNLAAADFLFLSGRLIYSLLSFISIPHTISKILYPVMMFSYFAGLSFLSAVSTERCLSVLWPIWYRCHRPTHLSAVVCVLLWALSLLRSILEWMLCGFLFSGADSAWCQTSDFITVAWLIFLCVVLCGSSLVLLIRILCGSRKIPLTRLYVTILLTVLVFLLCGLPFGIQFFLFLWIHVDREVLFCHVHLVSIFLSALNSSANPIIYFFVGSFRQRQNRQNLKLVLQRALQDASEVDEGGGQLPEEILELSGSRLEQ
MrgX1 ag: agonists of human MrgX1 receptor, primary screen, HEK293 cells, Fluo-4 calcium flux | Fluo-4 calcium fluorescence, agonist mode; active compounds read high | Mas-related G-protein coupled receptor member X1 (Homo sapiens), Q96LB2 | B-score at 10 µM | 310,000 compounds, 0.44% hits | AID 588627, 2011;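 active = calcium response B-score plate-corrected fluorescence ratio at least 3 library SD, with starting fluorescence B-score inside 5 SD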
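Material: MrgX1-expressing HEK293 cells; input: 15,000 cells per well; doses: test compound given as first of three sequential additions; schedule: overnight plating before 1 h dye loading; technique: Fluo-4 NW calcium-flux fluorescence, kinetic read; evaluation: baseline-normalised fluorescence change ratio, B-scored; control set: plate-wise positive and negative controls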
MrgX1 PAM: positive allosteric modulators of MrgX1, primary screen, HEK293 cells, Fluo-4 calcium flux. Mas-related G-protein coupled receptor member X1 (Homo sapiens), Q96LB2. FDSS; active compounds read high. B-score at 10 µM. 310,000 compounds, 0.63% hits;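 active = plate-corrected calcium response at least 3 library SD above typical, normal starting fluorescence, not activating the receptor alone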;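 note: compound read alongside a low EC10 to EC30 dose of BAM8-22 agonist; peak minus trough fluorescence over baseline measured at the second addition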
RGS4 block: RGS4 inhibitors, primary screen, cell-based, HEK293 M3R inducible RGS4, calcium flux; B-score at 10 µM; Regulator of G-protein signaling 4 (Homo sapiens), P49798; Fluo-4 calcium flux; active compounds read high; triggered by carbachol at its EC20; 310,000 compounds, 0.45% hits;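 active = B-score, a plate-corrected calcium signal, over three deviations above library mean, with baseline fluorescence within five deviations of library mean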;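 note: RGS4 expression induced by doxycycline in cells with stable M3 receptor; B-score is computed from the integrated fluorescence ratio over baseline after carbachol; higher B-score means a larger calcium signal and so more RGS4 inhibition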
Target sequence (P49798 whole entry, looked up): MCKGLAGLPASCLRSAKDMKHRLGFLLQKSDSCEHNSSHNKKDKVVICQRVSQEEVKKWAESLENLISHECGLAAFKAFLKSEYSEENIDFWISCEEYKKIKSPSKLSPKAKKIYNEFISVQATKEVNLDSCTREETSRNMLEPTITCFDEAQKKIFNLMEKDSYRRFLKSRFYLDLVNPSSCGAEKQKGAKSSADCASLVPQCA
RGS4 act: RGS4 potentiators or activators, primary screen, cell-based, HEK293 M3R inducible RGS4, calcium flux; carbachol calcium flux Fluo4; active compounds read low; B-score at 10 µM; 310,000 compounds, 0.92% hits; AID 463111, 2010;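 active = B-score of the integrated calcium signal more than 4 SD below the library mean, with starting fluorescence not abnormally high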;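 note: negative B-score means reduced calcium response which marks RGS4 activation or potentiation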
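Also added: carbachol at ECmax as muscarinic agonist stimulus; Assay system: HEK293 cells with stable M3R and inducible RGS4; Timing: overnight RGS4 induction, 30 min dye load 37 °C, 20 min compound RT; Measured by: Fluo4-AM (2 µM) calcium-flux fluorescence, kinetic read.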
RGS4 block valid: enhanced carbachol calcium response, M3R/RGS4 cells, RGS4 inhibitor project, cell-based, validation screen, HEK293 M3R/RGS4, calcium flux; AID 492999, 2010; carbachol calcium Fluo-4 fluorescence; carbachol added at its EC20; 0 = buffer wells, 100 = carbachol control; 1,700 compounds, 65% hits; calcium response, % at 10 µM; shares compounds with RGS4 block;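 active = duplicate-averaged calcium response above the buffer-only control mean plus 5 SD of those controls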;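 note: integrated fluorescence ratio F max minus min over baseline F0; higher response in RGS4-induced cells means RGS4 inhibition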
RGS4 uninduced: carbachol calcium response in non-induced M3R cells, confirmation, counter-screen for RGS4 inhibitor project, cell-based, HEK293 M3R; shares compounds with RGS4 block; carbachol calcium Fluo-4; submaximal (EC20) carbachol stimulus; buffer wells 0%, carbachol control wells 100%; activity (percent), % at 10 µM; 1,900 compounds, 20% hits; call rule not given here;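 note: RGS4 induction absent so cells express M3R without RGS4; higher means more calcium signal and flags a non-specific hit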
RGS4 inh ctr2: second counter-screen for RGS4 inhibitors: non-induced cells without carbachol | calcium response (agonist-mode artifact), % at 10 µM | shares compounds with RGS4 block | 1,900 compounds, 22% hits | HEK293 M3R/RGS4 non-induced, Fluo-4 calcium, no carbachol; normalised: buffer wells 0%, carbachol wells 100%;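 active = duplicate-averaged calcium rise in uninduced cells above buffer wells' mean plus 5 SD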
Of the large screens only hits and unclear results are named; the others gave an inactive call (follow-up assays come after a bar, where shown).

CC(/C=C/c1ccccc1)=N/NC(=O)CCC(=O)Nc1ccccc1C	none
CC1=NN(Cc2ccccc2)C(=O)C1C(c1ccccc1)C(C#N)C#N (configuration not stated)	none | RGS4 block valid inactive | RGS4 uninduced inactive | RGS4 inh ctr2 inactive
CC1=NN(Cc2ccccc2)C(=O)C1C(c1ccc(Cl)cc1)C(C#N)C#N (configuration not stated)	none | RGS4 block valid inactive | RGS4 uninduced inactive | RGS4 inh ctr2 7.0%
CCCCn1c(NC(C)CC)nc2c1c(=O)[nH]c(=O)n2C (configuration not stated)	RGS4 block 4.7 | RGS4 block valid 9.5% | RGS4 uninduced inactive | RGS4 inh ctr2 inactive
CCOC(=O)/C=C/C(=O)OCC(=O)N1CCN(C(=O)c2ccco2)CC1	RGS4 block 5.7 | RGS4 block valid 18% | RGS4 uninduced inactive | RGS4 inh ctr2 inactive
CCS(=O)(=O)C1=NN2C(=N)/C(=C\c3ccc(OS(=O)(=O)c4ccccc4)c(OC)c3)C(=O)N=C2S1	none
COc1cc(/C=C2\C(=N)N3N=C(C)SC3=NC2=O)cc(OC)c1OCCOc1ccccc1C	none
N=C1/C(=C\c2ccc(-c3cc(Cl)cc(Cl)c3)o2)C(=O)N=C2SC=C(c3ccccc3)N12	none
O=C(CS(=O)(=O)c1c[nH]c2ccccc12)Nc1ccc(F)cc1	none
O=C1N=C2SCCN2/C1=C\c1ccc(Cl)cc1	RGS4 block 25 | RGS4 block valid 85% | RGS4 uninduced inactive | RGS4 inh ctr2 inactive
CCCN(Cc1cc2cc(C)ccc2[nH]c1=O)C(=O)c1cccc([N+](=O)[O-])c1	none
CCCOc1ccc(-c2c(C(=O)N/N=C/c3ccc(C)cc3)nnn2-c2nonc2N)cc1	none | RGS4 uninduced 39.0% | RGS4 inh ctr2 inactive
CN1C(=O)/C(=C\c2ccncc2)SC1=Nc1ccccc1	RGS4 block 6.3 | RGS4 block valid 40% | RGS4 uninduced 56% | RGS4 inh ctr2 inactive
COc1ccc(C(=O)O)cc1NC(=S)NC(=O)c1ccc(-c2ccc(Cl)cc2)o1	RGS4 block 4.8 (no result: MrgX1 antag, MrgX1 ag, MrgX1 PAM) | RGS4 block valid inactive | RGS4 uninduced inactive | RGS4 inh ctr2 inactive
Cc1ccc(S(=O)(=O)N2CCCC2)cc1C(=O)NCCN1CCOCC1	none
Cc1ccc(-c2ccc(/C=N\NC(=O)C3C(=O)NCC3c3ccccc3)o2)cc1Cl (configuration not stated)	none | RGS4 uninduced inactive | RGS4 inh ctr2 inactive
COc1ccc(CCNC(=O)C(=O)NCC2OCCCN2S(=O)(=O)c2cc(C)ccc2C)cc1 (configuration not stated)	none
Cc1ccc(/C=C2/SC(=S)N(CCC(=O)N3CCOCC3)C2=O)cc1	none
S=c1[nH]nc(-c2ccncc2)n1/N=C/c1cn(-c2ccccc2)nc1-c1ccc(Cl)cc1	none | RGS4 block valid inactive | RGS4 uninduced inactive | RGS4 inh ctr2 inactive
Cc1c(Cl)ccc2c(C(=O)O)cc(-c3ccccc3)nc12	RGS4 block 5.8 | RGS4 block valid 22% | RGS4 uninduced 40% | RGS4 inh ctr2 inactive
O=C(N/N=C/c1c[nH]c2ccccc12)C1CC1c1ccccc1 (configuration not stated)	RGS4 block 5.6 | RGS4 block valid 9.5% | RGS4 uninduced 36% | RGS4 inh ctr2 11%
C=CCn1c(CSc2ccccc2[N+](=O)[O-])n[nH]c1=S	none
CC(C)Sc1cc(N2CCCC2)nc(-c2ccc(F)cc2)n1	RGS4 block 9.25 | RGS4 block valid 25.5% | RGS4 uninduced inactive | RGS4 inh ctr2 inactive
CC(C)c1cc(C(=O)O)c2cnn(C(C)C)c2n1	none
COCCCNC(=O)N1c2ccccc2Sc2ccccc21	none
C=CCn1c(C)cc(C(=O)Cn2ncc(Cl)c(Cl)c2=O)c1C	none
Cc1ccc(C(=O)O)cc1NC(=S)NC(=O)c1ccc(-c2ccc(Cl)cc2)o1	none | RGS4 uninduced inactive | RGS4 inh ctr2 inactive
CC(C)c1csc(CN2CCCC(CNC(=O)c3cccc4ccccc34)C2)n1 (configuration not stated)	none
COc1cccc(/C=C2\C(=O)C(=O)c3ccccc32)c1	MrgX1 ag 30, RGS4 block 11 | RGS4 block valid 14% | RGS4 uninduced inactive | RGS4 inh ctr2 10%
Cc1cccc(C)c1NC(=O)NN=C1CCCCC1	none
O=C(NCCc1ccc(Cl)cc1)C1CCN(S(=O)(=O)c2ccc(Br)s2)CC1	none
COc1cc(/C=C2\SC(=Nc3ccc(N4CCOCC4)cc3)N(C)C2=O)ccc1OC(C)C(=O)O (configuration not stated)	RGS4 block 6.1 | RGS4 block valid 7.5% | RGS4 uninduced inactive | RGS4 inh ctr2 inactive
O=C(Nc1ccc(S(=O)(=O)Nc2cnc3ccccc3n2)cc1)c1ccc(Cl)c([N+](=O)[O-])c1	MrgX1 PAM 17.2, RGS4 block 8.94 | RGS4 block valid 14.0% | RGS4 uninduced 55.5% | RGS4 inh ctr2 inactive
CCOc1cccc(CN2CCC(CCC(=O)NC3CC3)CC2)c1O	none
CCn1c(C)c(CS(=O)(=O)c2ccccc2)[nH]c1=O	RGS4 block 6.72 | RGS4 block valid 23.5% | RGS4 uninduced inactive | RGS4 inh ctr2 7.0%
Cc1ccc(Cc2nnc(SCC(=O)Nc3ccccc3Cl)[nH]c2=O)cc1	none
CCOc1ccc(OCCN2CCCCC2)cc1	none
CN(C)S(=O)(=O)c1ccc(C(=O)NCCN2C(=O)S/C(=C\c3cccnc3)C2=O)cc1	none
N#C/C(=C\c1cccc([N+](=O)[O-])c1)c1nnc2n1CCCCC2	RGS4 block 6.06 | RGS4 block valid 15.5% | RGS4 uninduced inactive | RGS4 inh ctr2 inactive
CCOC(=O)[C@@H]1[C@H]2COc3ccccc3[C@@H]2N2C(=O)N(c3ccc(F)cc3)C(=O)[C@@]12C	none | RGS4 block valid inactive | RGS4 uninduced 38% | RGS4 inh ctr2 inactive
NC(=O)CC(NC(=O)Cc1ccc(Cl)cc1)c1ccc(NC2CCCCCCC2)c([N+](=O)[O-])c1 (configuration not stated)	RGS4 block 4.68 | RGS4 block valid 11.0% | RGS4 uninduced inactive | RGS4 inh ctr2 inactive
CC(=O)c1ccc(NC(=S)N(CCCN(C)C)Cc2ccccc2)cc1	none
